This passage reports cytotoxicity results from ChEMBL document CHEMBL4513216, “Probing the Open Global Health Chemical Diversity Library for Multistage-Active Starting Points for Next-Generation Antimalarials” (ACS Infect Dis, 2020).

The structures appear in SMILES notation.

This data set can be described thus: Toxicity liver stage against HepG2, at 10uM. In kind it is cell-based. Also on record: test concentration 10 uM, cell line HepG2-A16-CD81EGFP. The note with it: human, HepG2-A16-CD81EGFP cells; read-out: INHIBITION
In outline: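 Uninfected HepG2-A16-CD81EGFP cells, 3 × 10^3 per well, 1536-well, plated on prespotted compound at 10 μM final, parasite-free screening media added to match infected plates; puromycin 10 μM positive, DMSO 0.5% negative; run in parallel with 48 h PbLuc assay at 37 °C, 5% CO2; viability by CellTiter-Glo luminescence, normalized to controls.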
On to `CSCCC(=O)N1CC[C@@H](N2CCN(c3ccccc3F)CC2)[C@H](O)C1`, for which the cytotoxicity at 10 µM is -91.4%.

Take `CCc1noc(-c2cccc(OCC(=O)NC(C)C)c2)n1`: the cytotoxicity at 10 µM is -6.53%.

As for `O=C1COc2cc(S(=O)(=O)NCCC3=CCCCC3)c(Cl)cc2N1`, the cytotoxicity at 10 µM turned out to be 18.6%. For `CCCS(=O)(=O)N1CC(=O)N(CCCc2ccccc2)CC(O)C1` (configuration not stated) the value was -17%; for `COC(=O)CNC(=O)Cn1ccc2cccc(OC)c21`, -34.9%; for `Cc1ccccc1NC(=O)NCC(C)(O)c1cccs1` (configuration not stated), 8.5%. Turning to `O=C(c1cc(C2CC2)on1)N1CCC(Oc2ncccc2Cl)CC1`, the cytotoxicity at 10 µM worked out at 5.37%. As for `CC1N(CC2CC2)C(=O)COC12CCN(C(=O)c1ccncc1)CC2` (configuration not stated), the figure is -13.7%; as for `COc1cccc(CNC(=O)c2nc3c(o2)CN(C(=O)N(C)C)C3)c1`, -1.68%. For `COc1ccccc1CCNC(=O)CC1(Cn2cnnn2)CCCCC1` the value was 11.3%; for `O=C(Nc1ccccc1)C1=CC2(CCNCC2)c2ccccc21`, 1.54%; for `CN(Cc1ccccn1)C(=O)[C@]12COC[C@H]1CN(Cc1cnn(C)c1)C2`, -9.74%. As for `CN1CCCc2c1nc1c(c2N)CCC1`, the figure is 10.2%; as for `O=S(=O)(c1cc(F)ccc1F)n1cc(Cl)cn1`, 4.52%; as for `O=C(c1ccccn1)N1Cc2ccccc2OC2(CCOCC2)C1`, -12.9%. As for `Cc1nc(C(=O)N(C)[C@@H]2CCC[C@@H](Oc3ccccc3)[C@@H]2O)co1`, the cytotoxicity at 10 µM is -22.6%. For `CC(C)S(=O)(=O)N1CCC(c2cc3n(n2)[C@@H](C(F)(F)F)C[C@@H](C)N3)CC1`, the cytotoxicity at 10 µM was -13.5%.

Regarding `CSCC[C@@H]1CN2CCC[C@H]2CN1Cc1cn(C)nc1C`, the cytotoxicity at 10 µM was -11.3%. As for `COCC(=O)N1CCCCC1c1ccnc(Nc2ncc(C)s2)n1` (configuration not stated), the figure is -10.6%. In the case of `CS(=O)(=O)c1snnc1C1CCN(Cc2cccnc2)CC1`, the cytotoxicity at 10 µM is -11.2%. For `COc1ccc(-n2cc(CNC(=O)c3ccc[nH]3)nn2)cc1`, the cytotoxicity at 10 µM was -10.9%.

`Clc1cc(Cl)cc(CN2CCC(NCc3ncc[nH]3)CC2)c1`: the cytotoxicity at 10 µM amounted to 18.4%.

Consider `Fc1cc(CCNc2ccc3nccn3n2)c2c(c1)COCO2`, for which the cytotoxicity at 10 µM amounted to 17.2%. As to `CC(C)c1ccc(CNC(c2ccc(F)cn2)C(C)C)cc1` (configuration not stated), the cytotoxicity at 10 µM was -4.45%. Turning to `Cc1nc(COC(=O)c2cccc3c2OCCO3)cs1`, the cytotoxicity at 10 µM came to 1.4%.

For the compound `O=C(NCc1ccc(-n2cncn2)nc1)c1cnccn1`, the cytotoxicity at 10 µM is -5.18%.

For `CCC(C#N)NC(=O)CCCOc1cccc(C(C)=O)c1` (configuration not stated), the cytotoxicity at 10 µM was -35.1%. With `CCc1csc(C2CCCN(C(=O)c3ccc(=O)n(C)n3)C2)n1` (configuration not stated), the cytotoxicity at 10 µM was -44.1%. With `COc1ccc(S(=O)(=O)C(F)(F)F)cc1NC(=O)CSCC#N`, the cytotoxicity at 10 µM was -2.72%. For the compound `Cn1cc(NC(=O)N2CCN(Cc3cscn3)CC2)ccc1=O`, the cytotoxicity at 10 µM amounted to 3.67%.

Regarding `CN(Cc1ccc2c(c1)OCO2)C(=O)c1ccn(C)c(=O)c1`, the cytotoxicity at 10 µM was determined as 3.01%. For the compound `OC(CN1CC(n2cccn2)C1)c1ccc2c(c1)OCCO2` (configuration not stated), the cytotoxicity at 10 µM is -19%. Turning to `CCN(CC1CN(Cc2cccnc2)CCO1)c1cccnn1` (configuration not stated), the cytotoxicity at 10 µM was -14%. On to `Clc1cnccc1N1CCC(OC2CCOCC2)CC1`, for which the cytotoxicity at 10 µM was -0.439%. As for `c1ccc(-c2nc(CNC3CCCN(c4cccnn4)C3)no2)cc1` (configuration not stated), the figure is 15.9%. As for `CN(Cc1ccc(F)cc1)C(=O)CN1CCCCC1Cn1cncn1` (configuration not stated), the figure is 0.108%. With `O=C(C1CCCC1)N1CCC2(CC1)OCCO2`, the cytotoxicity at 10 µM was determined as 2.53%. As for `COc1ccc(CNC(=O)NCc2nc(C)c(C)s2)cn1`, the figure is 8.73%. In the case of `CCN(Cc1ccoc1)C(=O)NC1CCN(CC2CCCC2)CC1`, the cytotoxicity at 10 µM was -6.11%.

For the compound `CC(=O)N(C)CC(=O)NCC1(c2cccc(C)c2)CCCC1`, the cytotoxicity at 10 µM is -2.37%. As to `CCN(Cc1ccoc1)C(=O)c1cc2c(c(S(N)(=O)=O)c1)CCC2`, the cytotoxicity at 10 µM was -4.97%. For `Cn1cc(CCNC(=O)C2(c3cccc(Cl)c3)CC2)cn1` the value was 0.33%; for `COCCC(C)NC(=O)N1CCSC(C)(C)C1` (configuration not stated), -3.94%. Consider `O=C(CNc1cccc(CC(F)(F)F)c1)NCc1ccco1`, for which the cytotoxicity at 10 µM is -46.3%. For `NC(=O)C1CCCN1Cc1ccccc1NC(=O)CC(F)(F)F` (configuration not stated), the cytotoxicity at 10 µM worked out at 13.1%. As for `COCC(C)NC(=O)CCCn1cnc2ccccc2c1=O` (configuration not stated), the figure is 8.43%; as for `CCc1cnc(CCNS(C)(=O)=O)s1`, 2.17%; as for `CN(C(=O)c1cccc(C(=O)NS(C)(=O)=O)c1)c1ccccc1`, -2.35%. For `COCC1CC2(CCN(Cc3ccoc3)CC2)CN1Cc1ccccn1` (configuration not stated) the value was -98.8%; for `O=C(c1cccnc1)N1CCO[C@@H]2CNC[C@@H]21`, -103%; for `O=C(c1cnccn1)N1CCc2ncc(CN3CCOCC3)n2CC1`, -77%. For `CCOC[C@@H]1CCC[C@@]12CN(Cc1cccnc1)CCO2`, the cytotoxicity at 10 µM is -65.7%.

Turning to `O=C(c1cccs1)N1CCC2(CC1)CN(c1cncnc1)C(=O)CO2`, the cytotoxicity at 10 µM is -67.7%.

For `Cc1cc(C(=O)N2CC[C@H]3C[C@H](c4ccncn4)O[C@@H]3C2)c(C)[nH]1`, the cytotoxicity at 10 µM is -70.1%. For `Cc1ccc(CN2CCCC3(CCN(S(=O)(=O)N(C)C)C3)C2)o1` (configuration not stated) the value was 7.49%; for `Cc1nn(CC(=O)O)c(C)c1NS(=O)(=O)c1cc2ccccc2s1`, -7.07%. For `Cn1cc(CN2CCC(Cn3cc(-c4ccccc4)nn3)CC2)cn1` the value was 9.47%.

With `c1ccc(-c2nc3c(c(NCc4n[nH]c5c4CCC5)n2)CCNC3)cc1`, the cytotoxicity at 10 µM was -12.8%. Take `Cc1cc(N2CCCN(Cc3ccc(C)o3)CC2)ccn1`: the cytotoxicity at 10 µM is -5.51%. Regarding `Cc1nc(C2CCCNC2)cc(N(Cc2nccn2C)C2CC2)n1` (configuration not stated), the cytotoxicity at 10 µM is -3.42%.

Turning to `CN(CCc1cnn(C)c1)C(=O)C(c1ccccc1F)N(C)C` (configuration not stated), the cytotoxicity at 10 µM was found to be 3.11%. On to `O=C(NCCCO)c1cnc(-c2ccccc2)nc1O`, for which the cytotoxicity at 10 µM was -7.11%.

On to `CCCc1nc(C)c(CNc2nc(C)nc3oc(C)nc23)s1`, for which the cytotoxicity at 10 µM is -44.6%.

As to `c1ccc(Oc2nccc3occc23)c(CN2CCCCC2)c1`, the cytotoxicity at 10 µM was -10.1%. As for `OCc1ccc(CN2CCC(n3cc(C4CCCCC4)nn3)CC2)o1`, the figure is 1.02%; as for `Cc1nccn1CCN(C)C(=O)C1CCN(C(=O)C2CCCC2)CC1`, -4.06%. `Nc1nc2c(c(N3CCCC(CN4CCCC4=O)C3)n1)CCNCC2` (configuration not stated): the cytotoxicity at 10 µM turned out to be 14.6%.

Regarding `CC(C)(O)CCc1cccc(C(=O)N[C@H](C(N)=O)c2ccccc2)c1`, the cytotoxicity at 10 µM was -4.21%. For `Cn1nc(C2CCCN(C(=O)Cc3ccsc3)C2)c2nccnc21` (configuration not stated) the value was 4.68%; for `Cc1cccc2cc(CNCCCN3CCOCC3)c(=O)[nH]c12`, 0.127%; for `Cc1nc(CN2CCCC(NCc3sccc3C)C2)no1` (configuration not stated), -2.85%. For `CC(C)Oc1ccc(CNC(=O)NCC(C)(C)C(N)=O)cc1F` the value was -24.8%. Consider `O=c1[nH]c(CN2CCOC(Cn3cccn3)C2)nc2ccccc12` (configuration not stated), for which the cytotoxicity at 10 µM was -2.32%. As for `Cc1ccc(C(=O)N2CCC(Oc3ccc(F)cc3F)CC2)c(=O)[nH]1`, the figure is 7.63%; as for `Cc1cnn(CC2CCCN2C(=O)c2cnc3n[nH]c(C)c3c2)c1` (configuration not stated), 8.73%; as for `CC(C)c1nnc2n1CCN(C(=O)c1ccc(CN(C)C)cc1)C2`, 5.2%. For the compound `Cc1nnc(N2CCC(CN(C)C(C)C)CC2)c(C#N)c1C`, the cytotoxicity at 10 µM stood at 3.63%. As for `c1nc(CCC2CCCN2)cc(N2CCCOCC2)n1` (configuration not stated), the figure is 3.91%; as for `Cc1cccc(CN2Cc3[nH]nc(COCC4CC4)c3C2)n1`, 3.79%; as for `CCOCC1CN(c2ccc(C)nn2)Cc2cnn(CC)c21` (configuration not stated), 9.41%. For `COc1ccc(CNC(C)c2ccccc2Cl)c(OC)c1OC` (configuration not stated), the cytotoxicity at 10 µM was 8.01%. On to `FC1(F)CCN(Cc2ccncc2)CC12CCN(Cc1ccccn1)C2` (configuration not stated), for which the cytotoxicity at 10 µM was found to be 10.2%. As for `O=C(c1ccccc1)N1CCO[C@@H]2CN(c3ncccn3)C[C@@H]2C1`, the figure is -6.63%. For `CN(C)c1ncc(C2Nc3cc(Cl)ccc3C3=NCCCN32)cn1` (configuration not stated) the value was -32%; for `Cc1cc(S(=O)(=O)NCC(C)(C)N)c(F)cc1F`, 3.8%; for `c1cnc(NCc2cncc3c2CCN(CC2CC2)C3)nc1`, -101%.

For the compound `Cn1cnc2c(-c3cccnc3)nc(C3CCNCC3)cc21`, the cytotoxicity at 10 µM was -99.9%. For `c1cc(COC[C@]23COC[C@H]2CN(CC2CCC2)C3)ccn1`, the cytotoxicity at 10 µM was -77.1%. For the compound `Cn1cc(C2CC(=O)NC23CCN(CC2CC2)CC3)cn1` (configuration not stated), the cytotoxicity at 10 µM is -7.28%. Take `Cc1noc([C@]23COC[C@H]2CN(Cc2cc(C)on2)C3)n1`: the cytotoxicity at 10 µM is 0.841%.

Turning to `COCCN1C(=O)CCC12CCCN(Cc1nccs1)CC2` (configuration not stated), the cytotoxicity at 10 µM was -85.1%. As for `O=C(N[C@H]1CN(Cc2ccsc2)[C@@H]2CCCO[C@H]12)C1CC1`, the figure is 4.62%. As for `CN1CC(=O)N(c2ccccc2)CC12CCN(CC1CC1)C2` (configuration not stated), the figure is 4.42%; as for `Cc1ccc(N2CCN(C)c3ncccc3C2)nn1`, -3.77%. `c1ccc(NC[C@@H]2CCC[C@@H]3CN(c4ncccn4)C[C@@H]32)nc1`: the cytotoxicity at 10 µM was -106%. For `c1ccc(CN2C[C@@H]3COC[C@]3(COCc3ccncc3)C2)nc1` the value was -76.1%.

For `O=C(Nc1ccccc1)N1C2CCC(O)(CC2)C1CN1CCOCC1` (configuration not stated), the cytotoxicity at 10 µM turned out to be 10%.
